Bioassay records (PubChem)
A selection: hits, their analogues and other compounds. The true share with any hit is near 3.5%.
RGS4 pot: RGS4 potentiators or activators, primary screen, cell-based, HEK293 M3R inducible RGS4, calcium flux; carbachol calcium flux Fluo4; stronger effect = lower value; B-score at 10 µM; 0.92% of 310,000 active; AID 463111, 2010;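 active = B-score of the integrated calcium signal more than 4 SD below the library mean, with starting fluorescence not abnormally high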;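 note: negative B-score means reduced calcium response which marks RGS4 activation or potentiation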
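Reagent: ECmax carbachol challenge; Test system: M3R-expressing HEK293 line, RGS4 induced by doxycycline; Schedule: overnight RGS4 induction, 30 min dye load 37 °C, 20 min compound RT; Detection: calcium dye Fluo4 fluorescence; Read-out: Agonist-evoked peak-minus-minimum fluorescence over baseline, integrated ratio, B score.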
RGS4 inh: RGS4 inhibitors, primary screen, cell-based, HEK293 M3R inducible RGS4, calcium flux; Regulator of G-protein signaling 4 (Homo sapiens), P49798; 0.45% of 310,000 active; B-score at 10 µM; Fluo-4 calcium flux; stronger effect = higher value; triggered by carbachol at its EC20;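 active = B-score, a plate-corrected calcium signal, over three deviations above library mean, with baseline fluorescence within five deviations of library mean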;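 note: RGS4 expression induced by doxycycline in cells with stable M3 receptor; B-score is computed from the integrated fluorescence ratio over baseline after carbachol; higher B-score means a larger calcium signal and so more RGS4 inhibition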
Target sequence (P49798 whole entry, looked up): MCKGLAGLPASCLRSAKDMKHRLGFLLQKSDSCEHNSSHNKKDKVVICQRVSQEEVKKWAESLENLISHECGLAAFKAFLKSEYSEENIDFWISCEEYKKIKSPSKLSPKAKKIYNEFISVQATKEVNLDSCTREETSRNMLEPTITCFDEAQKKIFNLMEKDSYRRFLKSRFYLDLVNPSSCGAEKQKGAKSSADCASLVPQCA
MrgX1 PAM: positive allosteric modulators of MrgX1, primary screen, HEK293 cells, Fluo-4 calcium flux. B-score at 10 µM. Mas-related G-protein coupled receptor member X1 (Homo sapiens), Q96LB2. 0.63% of 310,000 active. FDSS; stronger effect = higher value;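 active = plate-corrected calcium response at least 3 library SD above typical, normal starting fluorescence, not activating the receptor alone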;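 note: compound read alongside a low EC10 to EC30 dose of BAM8-22 agonist; peak minus trough fluorescence over baseline measured at the second addition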
Target sequence (Q96LB2 whole entry, looked up): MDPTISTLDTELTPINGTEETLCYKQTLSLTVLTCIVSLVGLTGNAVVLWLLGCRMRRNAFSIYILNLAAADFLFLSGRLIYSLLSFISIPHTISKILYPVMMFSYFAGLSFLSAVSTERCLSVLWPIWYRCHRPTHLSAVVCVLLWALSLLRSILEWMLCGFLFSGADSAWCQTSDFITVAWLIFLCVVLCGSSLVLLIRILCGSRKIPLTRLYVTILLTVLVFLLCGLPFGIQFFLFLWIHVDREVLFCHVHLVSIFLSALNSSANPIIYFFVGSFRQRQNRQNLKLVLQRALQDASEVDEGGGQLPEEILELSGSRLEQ
MrgX1 agonist: agonists of human MrgX1 receptor, primary screen, HEK293 cells, Fluo-4 calcium flux; Mas-related G-protein coupled receptor member X1 (Homo sapiens), Q96LB2; Fluo-4 calcium fluorescence, agonist mode; stronger effect = higher value; B-score at 10 µM; 0.44% of 310,000 active;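 active = calcium response B-score plate-corrected fluorescence ratio at least 3 library SD, with starting fluorescence B-score inside 5 SD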
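Material – MrgX1-expressing HEK293 cells · Input – 15,000 cells seeded per well · Dosing – compound as first of three additions · Times – overnight seeding, then 1 h dark dye loading · Measured by – kinetic Fluo-4 NW fluorescence of intracellular calcium · Read-out – B-scored fluorescence response ratio · Benchmarks – positive and negative control wells on each plate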
MrgX1 antag: antagonists of human MrgX1 receptor, primary screen, HEK293 cells, Fluo-4 calcium flux; Mas-related G-protein coupled receptor member X1 (Homo sapiens), Q96LB2; BAM8-22 antagonism; stronger effect = lower value; B-score at 10 µM; 1.3% of 310,000 active;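 active = calcium-response B-score plate-corrected more than 3 library SD below zero, starting fluorescence within 5 deviations, no agonist response on first addition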;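 note: peak minus trough fluorescence over baseline after final BAM8-22 challenge near maximal dose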
* = called active by the depositor.

How did Cc1ccc2c(CN3CCC(C)CC3)cc(=O)oc2c1 do in these assays?
RGS4 pot: inactive; RGS4 inh: inactive; MrgX1 PAM: inactive; MrgX1 agonist: inactive; MrgX1 antag: inactive

How did O=C(CN1C(=O)C2C3CC(C(Br)C3Br)C2C1=O)N1CCOCC1 (configuration not stated) do in these assays?
RGS4 pot: inactive; RGS4 inh: inactive; MrgX1 PAM: inactive; MrgX1 agonist: inactive; MrgX1 antag: inactive

What do the screens show for `CN1CCc2c(sc(NC(=O)Cc3ccccc3)c2C(N)=O)C1`?
RGS4 pot: inactive; RGS4 inh: inactive; MrgX1 PAM: inactive; MrgX1 agonist: inactive; MrgX1 antag: inactive

What do the screens show for `N#CC(c1ccc(Cl)cc1)c1ccc2c(C(F)(F)F)cc(C(F)(F)F)nc2n1` (configuration not stated)?
RGS4 pot: -8.1*; RGS4 inh: inactive; MrgX1 PAM: inactive; MrgX1 agonist: inactive; MrgX1 antag: inactive

Results for O=C(N/N=C/c1ccc([N+](=O)[O-])o1)C(=O)Nc1ccc(C(=O)O)cc1 ?
RGS4 pot: inactive; RGS4 inh: inactive; MrgX1 PAM: inactive; MrgX1 agonist: inactive; MrgX1 antag: inactive

How did Cc1ccc(/C=C2\SC(=S)N(CCCC(=O)Nc3ccccc3C(=O)O)C2=O)cc1 do in these assays?
RGS4 pot: inactive; RGS4 inh: inactive; MrgX1 PAM: inactive; MrgX1 agonist: inactive; MrgX1 antag: -5.4*

How did Cc1ccc2nc(/C(C#N)=C/c3ccc(-c4ccccc4C(=O)O)o3)[nH]c2c1 do in these assays?
RGS4 pot: inactive; RGS4 inh: inactive; MrgX1 PAM: inactive; MrgX1 agonist: 33*; MrgX1 antag: inactive

Results for C/C(=N\N=C(N)N)c1ccc(Cl)c(Cl)c1 ?
RGS4 pot: inactive; RGS4 inh: inactive; MrgX1 PAM: 14*; MrgX1 agonist: inactive; MrgX1 antag: inactive

What do the screens show for `Cc1ccc(C(=O)Nc2cccc3cccnc23)cc1C`?
RGS4 pot: inactive; RGS4 inh: inactive; MrgX1 PAM: inactive; MrgX1 agonist: inactive; MrgX1 antag: inactive

How did Cc1ccc(S(=O)(=O)Nc2c(Cl)c(Cl)c(O)c3ccccc23)cc1 do in these assays?
RGS4 pot: inactive; RGS4 inh: 5.5*; MrgX1 PAM: inactive; MrgX1 agonist: inactive; MrgX1 antag: inactive

What do the screens show for `Cc1cccc(NC(=O)CNCC(=O)Nc2cccc(C)c2C)c1C`?
RGS4 pot: inactive; RGS4 inh: inactive; MrgX1 PAM: inactive; MrgX1 agonist: inactive; MrgX1 antag: inactive

How did CCCn1c(=O)c(C(=O)NCCc2ccc(OC)cc2)c(O)c2ccccc21 do in these assays?
RGS4 pot: inactive; RGS4 inh: inactive; MrgX1 PAM: 7*; MrgX1 agonist: inactive; MrgX1 antag: inactive

How did Cc1cc(C(F)(F)F)c(C#N)c(Sc2ccccc2)n1 do in these assays?
RGS4 pot: inactive; RGS4 inh: inactive; MrgX1 PAM: 9.6*; MrgX1 agonist: inactive; MrgX1 antag: inactive

How did O=Cc1ccc(Oc2ccc(F)cc2)nc1 do in these assays?
RGS4 pot: inactive; RGS4 inh: inactive; MrgX1 PAM: inactive; MrgX1 agonist: inactive; MrgX1 antag: -4.5*

What do the screens show for `Clc1ccc(OCCCCN2CCCCC2)cc1`?
RGS4 pot: -7.1*; RGS4 inh: inactive; MrgX1 PAM: inactive; MrgX1 agonist: inactive; MrgX1 antag: inactive

How did CCOC(=O)c1c(-c2ccccc2)nc2cc(C)ccn12 do in these assays?
RGS4 pot: inactive; RGS4 inh: inactive; MrgX1 PAM: inactive; MrgX1 agonist: inactive; MrgX1 antag: inactive

What do the screens show for `CCC1=C(OC(=O)N(CC)CC)N2C(=O)OC(=NCC3CC3)[C@]2(Cc2ccccc2)[C@H]2C1=CC[C@H]1C(=O)NC(=O)[C@H]12`?
RGS4 pot: inactive; RGS4 inh: inactive; MrgX1 PAM: inactive; MrgX1 agonist: inactive; MrgX1 antag: -8.1*

What do the screens show for `Nc1c(/C=C2\C=Nc3ccccc32)c(=O)nc2sc(CC(=O)N3CCOCC3)nn12`?
RGS4 pot: inactive; RGS4 inh: inactive; MrgX1 PAM: 10*; MrgX1 agonist: inactive; MrgX1 antag: inactive

Results for CCOc1ccc(C(=O)NNC2CC(=O)N(Cc3ccc(Cl)cc3)C2=O)cc1OC (configuration not stated) ?
RGS4 pot: inactive; RGS4 inh: inactive; MrgX1 PAM: inactive; MrgX1 agonist: inactive; MrgX1 antag: inactive

How did COc1ccc(-c2c[n+]3c(n2-c2ccccc2)CCCCC3)cc1 do in these assays?
RGS4 pot: -8.3*; RGS4 inh: inactive; MrgX1 PAM: inactive; MrgX1 agonist: inactive; MrgX1 antag: inactive

How did Cc1cc(NC(=O)c2ccc(N3C(=O)C4C5C=CC(C5)C4C3=O)cc2)no1 (configuration not stated) do in these assays?
RGS4 pot: inactive; RGS4 inh: inactive; MrgX1 PAM: inactive; MrgX1 agonist: inactive; MrgX1 antag: inactive

What do the screens show for `Cc1ccc(S(=O)(=O)/N=C2\CN(C)C(=O)N2C)cc1`?
RGS4 pot: inactive; RGS4 inh: inactive; MrgX1 PAM: inactive; MrgX1 agonist: inactive; MrgX1 antag: inactive

Results for Cc1ccnc(NC(=O)CSc2ccc3c(c2)OCCO3)c1 ?
RGS4 pot: -7.3*; RGS4 inh: inactive; MrgX1 PAM: inactive; MrgX1 agonist: inactive; MrgX1 antag: inactive

Results for N#Cc1ccsc1NC(=O)c1ccc(Cl)c([N+](=O)[O-])c1 ?
RGS4 pot: inactive; RGS4 inh: inactive; MrgX1 PAM: inactive; MrgX1 agonist: inactive; MrgX1 antag: -4.9*

How did CCOC(=O)c1ccc(S(=O)(=O)NNC(=O)c2cccc(N(C)C)c2)cc1 do in these assays?
RGS4 pot: inactive; RGS4 inh: inactive; MrgX1 PAM: 7.1*; MrgX1 agonist: inactive; MrgX1 antag: inactive

How did Cc1ccnc2nc(C(=O)OCC(=O)c3c[nH]c4ccccc34)nn12 do in these assays?
RGS4 pot: inactive; RGS4 inh: inactive; MrgX1 PAM: inactive; MrgX1 agonist: inactive; MrgX1 antag: inactive

What do the screens show for `CCOC(=O)N1CCN(C(=O)c2ccc3c(c2)N=C(C)c2cc(Cl)ccc2S3)CC1`?
RGS4 pot: inactive; RGS4 inh: inactive; MrgX1 PAM: inactive; MrgX1 agonist: inactive; MrgX1 antag: inactive

Results for COc1ccc(Cl)cc1C(=O)OCC(=O)N(C)CC(=O)Nc1ccc(F)cc1 ?
RGS4 pot: inactive; RGS4 inh: inactive; MrgX1 PAM: inactive; MrgX1 agonist: inactive; MrgX1 antag: inactive

Results for CC(Nc1nc(-c2ccc(F)cc2)cs1)c1nc2cc(Cl)c(N3CCCCC3)cc2n1CCCO (configuration not stated) ?
RGS4 pot: inactive; RGS4 inh: inactive; MrgX1 PAM: inactive; MrgX1 agonist: inactive; MrgX1 antag: inactive

How did Cc1ccc(SCC(=O)Nc2ccc(N3CCN(C)CC3)c(F)c2)c(C)c1 do in these assays?
RGS4 pot: -7.6*; RGS4 inh: inactive; MrgX1 PAM: inactive; MrgX1 agonist: inactive; MrgX1 antag: inactive
